The values below come from publication PMC8380758 (ACS chemical biology, 2021).

The target of one assay is PHD1KDM5B. The conditions noted are these: ref [13],[14]; cited from earlier work.
A further assay has as its system GST–PHD1 (KDM5A) Y294F. Kind of assay: Fluorescence polarization binding, Y294F mutant. The settings on record: FP, H3K4 10mer peptides. In general terms: In fluorescence polarisation assays a small probe gives low polarisation when free and higher when bound to something large.
The subject of assay [1] is PHD1 (S287–E344) of KDM5A. Kind of assay: 2D 1H,15N HSQC NMR peptide titration. It is filed as binding. The settings on record: 200 μM 15N-labeled PHD1, 298 K, pH 7.5. The procedure, abridged: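 15N-labelled KDM5A PHD1 (S287–E344) from GST fusion, GST removed by TEV, then Ni-resin pass and gel filtration. […] Buffer was 50 mM HEPES, NaCl, 0.5 mM TCEP, 0.1 mM ZnCl2, pH 7.5, 5% D2O, 298 K. CSP = √[(ΔH² + (0.2ΔN)²)/2].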

Assay [2] has as its target T1, PHD1 domain of histone demethylase KDM5A (S287–E344) (UniProt P29375 287-344, 15N- or 13C-,15N-labeled).
T1 sequence (looked up): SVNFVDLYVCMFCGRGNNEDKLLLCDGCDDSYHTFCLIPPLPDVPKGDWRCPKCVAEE
Kind of assay: NMR titration.

Assay [3] concerns the target T2, GST–PHD1 Y294A (KDM5A S287–K347) (UniProt P29375 287-347, Y294A).
T2 sequence (looked up): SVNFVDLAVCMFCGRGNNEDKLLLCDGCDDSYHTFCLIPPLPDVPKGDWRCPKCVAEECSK
As to the kind of experiment: fluorescence polarisation.

Assay [4] has as its target T3, GST–PHD1 WT (KDM5A S287–K347) (UniProt P29375 287-347).
T3 sequence (looked up): T2 sequence (looked up) with A8Y
Kind of assay: fluorescence polarisation.

Assay [5] deals with T4, GST–PHD1 V330A (KDM5A S287–K347) (UniProt P29375 287-347, V330A).
T4 sequence (looked up): T2 sequence (looked up) with A8Y, V44A
As to the kind of experiment: fluorescence polarisation.

Assay [6] deals with T5, GST–PHD1 D292N (KDM5A S287–K347) (UniProt P29375 287-347, D292N).
T5 sequence (looked up): T2 sequence (looked up) with D6N, A8Y
As to the kind of experiment: fluorescence polarisation.

Changes are numbered by the printed parent chain. No end group written: not given here.

As for H3K4me3: H3K4me3 10mer peptide, the Kd (in general, the free concentration of one partner at which half of the binding sites on the other are occupied at equilibrium, for simple one-to-one binding) on PHD1KDM5B is > 80 µM. For the same molecule, in the assay on GST–PHD1 (KDM5A) Y294F, the “impact of mutation on binding” value is “minimal impact on binding”.

For H3K4me1: H3K4me1 10mer peptide, in assay [1], the “interaction strength indicated by slow–intermediate exchange” value is “strong interactions, comparable to those with unmodified H3”.

Turning to H3 10mer: H3 10mer (A1–S10), the “interaction strength indicated by slow–intermediate exchange” value in assay [1] is recorded as “low–micromolar affinity”.

H3K4me2: H3K4me2 10mer peptide: the dissociation constant Kd at PHD1KDM5B is > 80 µM. Further, the “impact of mutation on binding” value in the assay with GST–PHD1 (KDM5A) Y294F was “minimal impact on binding”.

On to ARTK(Me3)QTARKS (peptide, UniProt P68431 2-11, looked up) [histone H3K4me3 10mer peptide], for which the binding result in assay [2], in assay [3], in assay [4], in assay [5] and in assay [6] was “binds” in each case.

Turning to ARTKQTARKS (peptide, UniProt P68431 2-11, looked up) [histone H3 10mer peptide (A1–S10), unmodified], the binding result in assay [2], in assay [4] and in assay [6] was “binds” throughout.

Take ARTK(Me)QTARKS (peptide, UniProt P68431 2-11, looked up) [histone H3K4me1 10mer peptide]: the binding result in assay [2], in assay [3], in assay [4], in assay [5] and in assay [6] was “binds” in each case.

As for ARTK(Me2)QTARKS (peptide, UniProt P68431 2-11, looked up) [histone H3K4me2 10mer peptide], the binding result in assay [2], in assay [3], in assay [4], in assay [5] and in assay [6] was “binds” each time.
